Results: paper PMC2692962 (Journal of molecular biology, 2009)

Experiments:
[1] = biological target: T1, NS3h_1b(con1) HCV helicase (Hepatitis C virus genotype 1b, UniProt Q9WMX2); assay: Single-turnover MBHA; type: biochemical; conditions: for Afast / kfast / Aslow / kslow: 0.5 mM NTP
In short: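 Enzyme (50 nM NS3h) and 10 nM 17 bp Cy5 beacon DNA substrate in 50 mM MOPS pH 6.5 with 4 mM MgCl2 were rapidly mixed 1:1 with 1.0 mM NTP plus 2 μM dT20 trap. Fluorescence gave substrate remaining, corrected against a substrate-free blank and pre-NTP signal. Product (5 nM minus remaining) was fit to a two-phase first-order equation. Three independent reactions were run.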

[2] = biological target: T1, NS3h_1b(con1) HCV helicase; assay: Molecular beacon based helicase assay; type: biochemical; conditions: for Vmax, Michaelis-Menten / Km: data at or below 1 mM NTP; for Vmax, substrate inhibition model: global fit to equation (2); for Km: read-out: Km, Michaelis-Menten; for unwinding rate, % of that seen with ATP: 0.5 mM NTP analog, 2 mM MgCl2, initial rates; for DNA unwinding rate, times faster than ATP: 0.5 mM NTP, 2 mM MgCl2, 25 nM NS3h, 22 °C; for ability of divalent metal to support DNA unwinding: metal replacing Mg^2+
[3] = biological target: T1, NS3h_1b(con1) HCV helicase; assay: ATP hydrolysis assay; type: biochemical; conditions: for ATP hydrolysis in the absence of RNA: no nucleic acid, 100 nM NS3h, versus rate without added metal; for ATP hydrolysis in the absence of RNA / ATP hydrolysis in the presence of RNA: 2 mM ATP, 37 °C; for ATP hydrolysis in the presence of RNA: 0.1 mg/ml poly(U), 15 nM NS3h; for ATP hydrolyzed for each 25 bp duplex separated: MBHA conditions, 25 nM NS3h, 1.25 mM metal; for ATP hydrolyzed for each 25 bp duplex separated / rate of ATP hydrolysis: 1 mM ATP; for rate of ATP hydrolysis: in MBHA, 25 nM NS3h_1b(con1), 1.25 mM metal chloride, triplicate; for ATP hydrolyzed in the time needed to separate a single base pair: steady state unwinding versus ATP hydrolysis, only divalent cation present
HCV helicase [4] = conditions: ref Locatelli et al.; cited from earlier work
[5] = biological target: T1, NS3h_1b(con1) HCV helicase; assay: mantADP; type: binding; conditions: FRET, metal replacing Mg^2+
HCV helicase [6] = conditions: ref Kyono et al.; cited from earlier work
full-length NS3 = conditions: ref Wardell et al.; cited from earlier work
[7] = 17 base pairs substrate, two-phase fit

T1 sequence (Q9WMX2 1192-1657): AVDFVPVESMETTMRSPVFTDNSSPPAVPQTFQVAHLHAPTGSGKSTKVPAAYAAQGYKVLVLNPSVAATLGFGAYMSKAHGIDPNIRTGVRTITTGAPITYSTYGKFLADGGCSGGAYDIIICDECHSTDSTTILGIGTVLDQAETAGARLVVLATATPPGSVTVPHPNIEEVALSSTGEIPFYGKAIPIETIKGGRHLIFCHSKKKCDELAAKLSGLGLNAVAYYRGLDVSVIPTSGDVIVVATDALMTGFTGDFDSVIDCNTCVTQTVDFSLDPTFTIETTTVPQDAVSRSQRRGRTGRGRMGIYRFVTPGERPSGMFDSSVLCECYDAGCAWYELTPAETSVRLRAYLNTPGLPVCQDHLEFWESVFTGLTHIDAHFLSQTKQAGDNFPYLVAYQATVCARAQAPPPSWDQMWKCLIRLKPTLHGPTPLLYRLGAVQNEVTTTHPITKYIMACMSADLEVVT

For `Nc1nc2c(ncn2[C@@H]2O[C@H](COP(=O)(O)OP(=O)(O)OP(=O)(O)O)[C@@H](O)[C@H]2O)c(=O)[nH]1` [GTP], which “reaction amplitude, times less than in ATP fueled reactions” value ([1]; 17 base pair substrate) is on record?
Its value is 7 times.

And the Afast ([1]; 17 base pairs substrate)?
The Afast was 0.42 ± 0.03 nM.

What about the kfast ([1]; 17 base pairs substrate) of the same compound?
Its kfast is 8.3 ± 1.9 min⁻¹.

And the Afast ([1]; 30 base pairs substrate)?
The Afast was 0.58 ± 0.08 nM.

What about the Aslow ([1]; 30 base pairs substrate) of the same compound?
The Aslow was 0.11 ± 0.05 nM.

And the kfast ([1]; 30 base pairs substrate)?
Its kfast is 0.61 ± 0.06 min⁻¹.

What about the kslow ([1]; 30 base pairs substrate) of the same compound?
Its kslow is 0.62 ± 0.08 min⁻¹.

What about the “Vmax, Michaelis-Menten” value ([2]; 0.25 mM free Mg^2+) of the same compound?
Its value is 0.05 nM/min.

What about the “Kii (GTP)” value ([2]; equation (3), GTP as non-competitive inhibitor of ATP fueled unwinding) of the same compound?
Its value is 0.65 mM.

And the “Vmax, substrate inhibition model” value ([2]; 0.25 mM free Mg^2+)?
Its value is 0.41 nM/min.

What about the Km ([2]; 0.25 mM free Mg^2+) of the same compound?
The Km was 410 µM.

For `Nc1ncnc2c1ncn2[C@@H]1O[C@H](COP(=O)(O)OP(=O)(O)OP(=O)(O)O)[C@@H](O)[C@H]1F` [2′-F-ATP], which “unwinding rate, % of that seen with ATP” value [2] is on record?
Its value is 145%.

For `[Cl-].[Na+]` [NaCl], which IC50 ([2]; read-out: IC50, inhibition of NS3h catalyzed DNA unwinding, MBHA, data not shown) is on record?
The IC50 was 15 mM.

For `Nc1ncnc2c1ncn2[C@H]1CC[C@@H](CO[P@@](=O)(O)O[P@](=O)(O)OP(=O)(O)O)O1` [2′,3′-ddATP], which “DNA unwinding rate, times faster than ATP” value (shortened to “DNA unwinding rate”) [2] is on record?
The value was 2.7 fold.

With `[Ca+2]` [Ca^2+] as the compound, how does the “ATP hydrolysis in the absence of RNA” value [3] read?
Its value is “inhibited the rate of hydrolysis”.

What about the “ability of divalent metal to support DNA unwinding” value ([2]; data not shown) of the same compound?
Its value is “did not support”.

What does the source list for `Nc1ncnc2c1ncn2[C@@H]1O[C@H](COP(=O)(O)OP(=O)(O)OP(=O)(O)O)[C@@H](O)[C@H]1O` [ATP]?
Afast ([1]; 17 base pairs substrate): 3.1 ± 0.02 nM; kfast ([1]; 17 base pairs substrate): 8.4 ± 0.1 min⁻¹; Aslow [1, 7]: 0.70 ± 0.04 nM; kslow [1, 7]: 0.28 ± 0.05 min⁻¹; Afast ([1]; 30 base pairs substrate): 1.8 ± 0.03 nM; Aslow ([1]; 30 base pairs substrate): 1.2 ± 0.03 nM; kfast ([1]; 30 base pairs substrate): 3.1 ± 0.1 min⁻¹; kslow ([1]; 30 base pairs substrate): 0.46 ± 0.03 min⁻¹; Vmax, Michaelis-Menten ([2]; 0.25 mM free Mg^2+): 0.79 nM/min; Vmax ([2]; equation (3), ATP and GTP both present): 1.6 nM/min; Vmax, substrate inhibition model ([2]; 0.25 mM free Mg^2+): 10 nM/min; Ki ([2]; read-out: Ki (ATP), equation (3), ATP and GTP both present): 0.69 mM; Km ([2]; 0.25 mM free Mg^2+): 70 µM; unwinding, times better than dATP (HCV helicase [4]): 100 times

Which “unwinding rate, % of that seen with ATP” value [2] does the source give for `O=c1[nH]c(=O)c2ncn([C@@H]3O[C@H](COP(=O)(O)OP(=O)(O)OP(=O)(O)O)[C@@H](O)[C@H]3O)c2[nH]1` [XTP, Xanthosine triphosphate] here?
Its value is 7%.

Which “unwinding rate, % of that seen with ATP” value [2] does the source give for `Nc1ncnc2c1ncn2[C@@H]1O[C@H](COP(=O)(O)OP(=O)(O)OP(=O)(O)O)[C@@H](O)[C@@H]1O` [2′-ara-ATP] here?
Its value is “practically the same unwinding rates as ATP”.

With `[Cl-].[Cl-].[Zn+2]` [Zn^2+, ZnCl2] as the compound, how does the “formation of enzyme-metal-NTP complex” value [5] read?
The value was “formed an enzyme-metal-NTP complex”.

What about the “ATP hydrolysis in the presence of RNA” value [3] of the same compound?
The value was “supported hydrolysis”.

And the “ATP hydrolysis in the absence of RNA” value [3]?
The value was “inhibited the rate of hydrolysis”.

What about the “ability of divalent metal to support DNA unwinding” value ([2]; data not shown) of the same compound?
Its value is “did not support”.

What does the source list for `[Cl][Mn][Cl]` [Mn^2+, MnCl2]?
formation of enzyme-metal-NTP complex [5]: formed an enzyme-metal-NTP complex; ATP hydrolysis in the presence of RNA [3]: supported hydrolysis; ATP hydrolyzed for each 25 bp duplex separated [3]: about 75 ATP; rate of ATP hydrolysis [3]: 605 ± 4 nM/min; ATP hydrolysis in the absence of RNA [3]: inhibited the rate of hydrolysis; ATP hydrolyzed in the time needed to separate a single base pair [3]: 3 ATP; MBHA substrate unwound, times faster than with Mg^2+ ([2]; 25 nM NS3h_1b(con1), 1 mM ATP, 1.25 mM MgCl2 or MnCl2): about 14 times; ability of divalent metal to support DNA unwinding ([2]; data not shown): could fuel unwinding

For `Nc1ncnc2c1ncn2[C@@H]1O[C@H](COP(=O)(O)OP(=O)(O)OP(=O)(O)O)C[C@H]1O` [3′-dATP], which “DNA unwinding rate” value [2] is on record?
Its value is 3 fold.

With `Nc1ncnc2c1ncn2[C@H]1C[C@H](O)[C@@H](COP(=O)(O)OP(=O)(O)OP(=O)(O)O)O1` [dATP] as the compound, how does the “use of dATP compared with ATP for unwinding” value (HCV helicase [6]) read?
The value was “used equally well”.

What about the “unwinding relative to that observed with ATP” value (full-length NS3) of the same compound?
Its value is 60%.

With `CO[C@@H]1[C@H](O)[C@@H](COP(=O)(O)OP(=O)(O)OP(=O)(O)O)O[C@H]1n1cnc2c(N)ncnc21` [2′-O-methyl-ATP] as the compound, how does the “unwinding rate, % of that seen with ATP” value [2] read?
The value was 34%.

For `Nc1ncnc2c1ncn2C1OC(COP(=O)([O-])OP(=O)([O-])OP(=O)([O-])[O-])C(O)C1O.[Mn+2]` (stereo not shown) [Mn(ATP)^2−], which “hydrolysis by the open form, times slower than Mg(ATP)^2−” value ([3]; enzyme not bound to RNA) is on record?
Its value is “at least 100 times”.

With `[Cl-].[Cl-].[Mg+2]` [Mg^2+, MgCl2] as the compound, how does the “ATP hydrolysis in the presence of RNA” value [3] read?
The value was “supported hydrolysis”.

What about the “ATP hydrolyzed for each 25 bp duplex separated” value [3] of the same compound?
The value was “about 1,000 ATP”.

And the “rate of ATP hydrolysis” value [3]?
Its value is 629 ± 5.4 nM/min.

What about the “ATP hydrolysis in the absence of RNA” value [3] of the same compound?
Its value is “enhanced hydrolysis”.

And the “ATP hydrolyzed in the time needed to separate a single base pair” value [3]?
The value was “about 40 ATP”.

With `Nc1ncnc2c1ncn2[C@@H]1O[C@H](COP(=O)([O-])OP(=O)([O-])OP(=O)(O)O)[C@@H](O)[C@H]1O.[Mg+2]` [Mg(ATP)^2−] as the compound, how does the “maximal steady state unwinding rate” value ([2]; 25 nM NS3h) read?
The value was 0.8 nM/min.

And the “Vmax for unwinding, times faster than Mg(GTP)^2−” value ([2]; Michaelis-Menten fit, data up to 1 mM Mg(NTP)^2−, 0.25 mM free Mg^2+)?
The value was 15 times.

And the kcat of unwinding ([2]; calculated from maximal steady state rate at 25 nM NS3h, assumes monomer)?
Its kcat of unwinding is 0.000533 s⁻¹.

For `Cc1cn([C@H]2C[C@H](O)[C@@H](COP(=O)(O)OP(=O)(O)OP(=O)(O)O)O2)c(=O)[nH]c1=O` [dTTP], which Afast ([1]; 17 base pairs substrate) is on record?
The Afast was 3.4 ± 0.4 nM.

And the kfast ([1]; 17 base pairs substrate)?
The kfast was 9.1 ± 0.4 min⁻¹.

And the Aslow [1, 7]?
Its Aslow is 0.48 ± 0.03 nM.

And the kslow [1, 7]?
The kslow was 0.28 ± 0.06 min⁻¹.

And the Afast ([1]; 30 base pairs substrate)?
Its Afast is 2.6 ± 0.03 nM.

What about the Aslow ([1]; 30 base pairs substrate) of the same compound?
Its Aslow is 0.66 ± 0.02 nM.

What about the kfast ([1]; 30 base pairs substrate) of the same compound?
The kfast was 4.8 ± 0.3 min⁻¹.

What about the kslow ([1]; 30 base pairs substrate) of the same compound?
Its kslow is 0.50 ± 0.02 min⁻¹.

What about the “DNA unwinding rate” value [2] of the same compound?
Its value is “about 3 fold”.

What about the “Vmax, Michaelis-Menten” value ([2]; 0.25 mM free Mg^2+) of the same compound?
The value was 5.3 nM/min.

What about the “Vmax, substrate inhibition model” value ([2]; 0.25 mM free Mg^2+) of the same compound?
Its value is 50 nM/min.

What about the Km ([2]; 0.25 mM free Mg^2+) of the same compound?
Its Km is 300 µM.

With `[N-]=[N+]=NC1C(O)C(COP(=O)(O)OP(=O)(O)OP(=O)(O)O)OC1n1cnc2c(N)ncnc21` (stereo not shown) [2′-azido-ATP] as the compound, how does the “unwinding rate, % of that seen with ATP” value [2] read?
The value was 61%.

What does the source list for `[Co+2]` [Co^2+]?
ATP hydrolysis in the presence of RNA [3]: supported hydrolysis; ATP hydrolysis in the absence of RNA [3]: inhibited the rate of hydrolysis; ability of divalent metal to support DNA unwinding ([2]; data not shown): did not support
